Reference: ChEMBL document CHEMBL2429736, “Calix[4]arene methylenebisphosphonic acids as inhibitors of protein tyrosine phosphatase 1B” (Bioorg Med Chem Lett, 2013)
Activity calls are given as the source filed them. The rule behind the calls is not given here.

Columns and labels:
[1] = molecular target: T1, Receptor-type tyrosine-protein phosphatase C (Homo sapiens, UniProt P08575); test: Inhibition of CD45 (unknown origin) assessed as p-nitrophenyl phosphate conversion to p-nitrophenol after 10 mins by spectrophotometric analysis
T1 sequence (P08575 whole entry): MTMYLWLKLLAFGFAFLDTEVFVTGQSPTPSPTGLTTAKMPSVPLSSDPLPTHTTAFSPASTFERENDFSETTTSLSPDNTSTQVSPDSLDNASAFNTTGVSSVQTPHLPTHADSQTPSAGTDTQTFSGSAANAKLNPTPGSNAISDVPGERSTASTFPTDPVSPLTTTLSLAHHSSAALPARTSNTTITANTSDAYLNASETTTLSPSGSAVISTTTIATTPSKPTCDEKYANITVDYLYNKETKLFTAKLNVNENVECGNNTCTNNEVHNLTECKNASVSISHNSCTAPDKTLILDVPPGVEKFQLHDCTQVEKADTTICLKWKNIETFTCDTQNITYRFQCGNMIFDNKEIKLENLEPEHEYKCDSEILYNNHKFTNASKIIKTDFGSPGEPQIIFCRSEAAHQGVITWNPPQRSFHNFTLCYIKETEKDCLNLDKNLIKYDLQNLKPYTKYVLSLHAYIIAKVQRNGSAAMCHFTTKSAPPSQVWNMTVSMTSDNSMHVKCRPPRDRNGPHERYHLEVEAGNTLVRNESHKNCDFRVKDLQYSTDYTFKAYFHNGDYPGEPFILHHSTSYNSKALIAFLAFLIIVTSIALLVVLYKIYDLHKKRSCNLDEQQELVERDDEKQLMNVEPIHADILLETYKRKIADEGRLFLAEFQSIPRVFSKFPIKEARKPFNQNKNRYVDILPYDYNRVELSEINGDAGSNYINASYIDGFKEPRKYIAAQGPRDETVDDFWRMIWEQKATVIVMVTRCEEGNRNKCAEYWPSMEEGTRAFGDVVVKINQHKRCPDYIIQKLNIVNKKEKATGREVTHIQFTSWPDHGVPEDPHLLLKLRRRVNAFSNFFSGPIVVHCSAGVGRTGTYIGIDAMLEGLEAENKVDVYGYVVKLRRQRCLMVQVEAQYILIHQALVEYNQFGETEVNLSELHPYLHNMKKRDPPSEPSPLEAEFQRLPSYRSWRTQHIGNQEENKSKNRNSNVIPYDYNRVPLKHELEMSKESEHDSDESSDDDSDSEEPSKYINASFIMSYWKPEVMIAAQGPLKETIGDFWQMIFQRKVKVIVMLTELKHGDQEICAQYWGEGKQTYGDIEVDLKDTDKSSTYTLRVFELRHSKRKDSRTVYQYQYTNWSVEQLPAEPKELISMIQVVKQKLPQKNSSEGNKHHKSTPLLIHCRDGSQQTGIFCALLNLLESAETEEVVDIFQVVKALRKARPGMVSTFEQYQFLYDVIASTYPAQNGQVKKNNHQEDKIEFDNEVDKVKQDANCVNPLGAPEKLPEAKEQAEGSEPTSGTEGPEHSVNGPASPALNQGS
Procedure, shortened: (§1)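 p-Nitrophenyl phosphate substrate at 2 mM for TC-PTP and LAR, 1 mM for PTPbeta, 5 mM for CD45, 7 mM for SHP2. p-Nitrophenol release followed. IC50 read from dose-dependent curve as the concentration giving 50% activity after 10 min incubation.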

[2] = molecular target: Receptor-type tyrosine-protein phosphatase F (Homo sapiens, UniProt P10586); test: Inhibition of LAR (unknown origin) assessed as p-nitrophenyl phosphate conversion to p-nitrophenol after 10 mins by spectrophotometric analysis; procedure, shortened: as §1
Receptor-type tyrosine-protein phosphatase F, sequence (P10586 whole entry): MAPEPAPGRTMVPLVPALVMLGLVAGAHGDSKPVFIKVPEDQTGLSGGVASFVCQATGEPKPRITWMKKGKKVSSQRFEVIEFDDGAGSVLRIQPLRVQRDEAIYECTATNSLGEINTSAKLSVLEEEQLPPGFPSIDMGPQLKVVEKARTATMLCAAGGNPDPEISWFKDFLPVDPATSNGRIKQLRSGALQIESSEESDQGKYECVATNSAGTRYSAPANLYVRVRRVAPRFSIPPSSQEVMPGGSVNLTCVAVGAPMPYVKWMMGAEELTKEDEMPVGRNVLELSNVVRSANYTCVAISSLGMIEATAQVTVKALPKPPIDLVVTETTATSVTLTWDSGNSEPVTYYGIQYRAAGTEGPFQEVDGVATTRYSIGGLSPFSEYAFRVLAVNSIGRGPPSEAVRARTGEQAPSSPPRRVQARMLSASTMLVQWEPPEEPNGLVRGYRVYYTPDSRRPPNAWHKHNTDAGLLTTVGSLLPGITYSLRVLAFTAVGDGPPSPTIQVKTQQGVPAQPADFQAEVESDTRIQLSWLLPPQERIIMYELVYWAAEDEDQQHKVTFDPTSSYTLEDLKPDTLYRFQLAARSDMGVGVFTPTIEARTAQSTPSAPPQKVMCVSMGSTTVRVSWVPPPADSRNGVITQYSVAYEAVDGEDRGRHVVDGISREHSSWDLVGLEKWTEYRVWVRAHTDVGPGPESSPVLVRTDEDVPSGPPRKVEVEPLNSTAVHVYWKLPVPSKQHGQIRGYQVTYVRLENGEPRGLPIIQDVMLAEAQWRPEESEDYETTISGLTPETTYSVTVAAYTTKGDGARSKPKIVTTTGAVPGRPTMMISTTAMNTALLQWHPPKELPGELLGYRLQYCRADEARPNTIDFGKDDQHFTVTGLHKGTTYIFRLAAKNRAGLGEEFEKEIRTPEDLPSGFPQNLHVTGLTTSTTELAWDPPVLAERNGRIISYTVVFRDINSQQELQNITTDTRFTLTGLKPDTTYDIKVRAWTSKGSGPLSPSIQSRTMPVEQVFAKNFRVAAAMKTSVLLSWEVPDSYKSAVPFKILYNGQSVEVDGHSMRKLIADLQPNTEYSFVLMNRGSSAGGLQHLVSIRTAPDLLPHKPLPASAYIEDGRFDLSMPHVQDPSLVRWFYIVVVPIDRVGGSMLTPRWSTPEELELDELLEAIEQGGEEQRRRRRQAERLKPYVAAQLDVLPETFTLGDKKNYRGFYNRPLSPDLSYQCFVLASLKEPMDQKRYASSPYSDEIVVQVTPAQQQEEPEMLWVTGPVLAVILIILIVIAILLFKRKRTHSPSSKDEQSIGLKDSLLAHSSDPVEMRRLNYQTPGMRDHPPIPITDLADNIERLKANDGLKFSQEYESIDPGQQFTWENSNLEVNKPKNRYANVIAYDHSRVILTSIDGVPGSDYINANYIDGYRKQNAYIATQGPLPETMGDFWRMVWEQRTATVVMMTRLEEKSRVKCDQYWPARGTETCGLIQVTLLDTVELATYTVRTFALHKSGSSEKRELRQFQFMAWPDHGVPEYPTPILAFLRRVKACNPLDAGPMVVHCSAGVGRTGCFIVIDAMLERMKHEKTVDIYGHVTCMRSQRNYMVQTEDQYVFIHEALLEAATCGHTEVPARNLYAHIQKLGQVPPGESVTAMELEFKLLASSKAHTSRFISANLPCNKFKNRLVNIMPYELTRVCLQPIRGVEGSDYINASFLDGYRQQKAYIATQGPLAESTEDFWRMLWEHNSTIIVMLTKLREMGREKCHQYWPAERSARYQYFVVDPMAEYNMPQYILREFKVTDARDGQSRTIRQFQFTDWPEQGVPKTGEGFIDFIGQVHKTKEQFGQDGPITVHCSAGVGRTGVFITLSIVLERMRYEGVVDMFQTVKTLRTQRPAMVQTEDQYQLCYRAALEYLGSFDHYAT

[3] = molecular target: T2, Tyrosine-protein phosphatase non-receptor type 2 (Homo sapiens, UniProt P17706); test: Inhibition of TCPTP (unknown origin) assessed as p-nitrophenyl phosphate conversion to p-nitrophenol after 10 mins by spectrophotometric analysis; procedure, shortened: as §1
T2 sequence (P17706 whole entry): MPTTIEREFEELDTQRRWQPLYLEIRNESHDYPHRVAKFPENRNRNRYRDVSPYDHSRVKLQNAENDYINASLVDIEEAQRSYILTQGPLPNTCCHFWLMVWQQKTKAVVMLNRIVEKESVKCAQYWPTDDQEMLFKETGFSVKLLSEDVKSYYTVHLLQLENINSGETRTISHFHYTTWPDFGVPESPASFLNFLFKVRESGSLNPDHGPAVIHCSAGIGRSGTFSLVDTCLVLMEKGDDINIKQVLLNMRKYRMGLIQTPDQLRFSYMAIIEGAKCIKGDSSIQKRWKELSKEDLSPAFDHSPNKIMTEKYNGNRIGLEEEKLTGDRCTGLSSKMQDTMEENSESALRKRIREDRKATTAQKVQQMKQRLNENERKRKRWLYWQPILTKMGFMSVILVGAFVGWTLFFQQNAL

[4] = molecular target: Receptor-type tyrosine-protein phosphatase beta (Homo sapiens, UniProt P23467); test: Inhibition of PTPbeta (unknown origin) assessed as p-nitrophenyl phosphate conversion to p-nitrophenol after 10 mins by spectrophotometric analysis; procedure, shortened: as §1
Receptor-type tyrosine-protein phosphatase beta, sequence (P23467 whole entry): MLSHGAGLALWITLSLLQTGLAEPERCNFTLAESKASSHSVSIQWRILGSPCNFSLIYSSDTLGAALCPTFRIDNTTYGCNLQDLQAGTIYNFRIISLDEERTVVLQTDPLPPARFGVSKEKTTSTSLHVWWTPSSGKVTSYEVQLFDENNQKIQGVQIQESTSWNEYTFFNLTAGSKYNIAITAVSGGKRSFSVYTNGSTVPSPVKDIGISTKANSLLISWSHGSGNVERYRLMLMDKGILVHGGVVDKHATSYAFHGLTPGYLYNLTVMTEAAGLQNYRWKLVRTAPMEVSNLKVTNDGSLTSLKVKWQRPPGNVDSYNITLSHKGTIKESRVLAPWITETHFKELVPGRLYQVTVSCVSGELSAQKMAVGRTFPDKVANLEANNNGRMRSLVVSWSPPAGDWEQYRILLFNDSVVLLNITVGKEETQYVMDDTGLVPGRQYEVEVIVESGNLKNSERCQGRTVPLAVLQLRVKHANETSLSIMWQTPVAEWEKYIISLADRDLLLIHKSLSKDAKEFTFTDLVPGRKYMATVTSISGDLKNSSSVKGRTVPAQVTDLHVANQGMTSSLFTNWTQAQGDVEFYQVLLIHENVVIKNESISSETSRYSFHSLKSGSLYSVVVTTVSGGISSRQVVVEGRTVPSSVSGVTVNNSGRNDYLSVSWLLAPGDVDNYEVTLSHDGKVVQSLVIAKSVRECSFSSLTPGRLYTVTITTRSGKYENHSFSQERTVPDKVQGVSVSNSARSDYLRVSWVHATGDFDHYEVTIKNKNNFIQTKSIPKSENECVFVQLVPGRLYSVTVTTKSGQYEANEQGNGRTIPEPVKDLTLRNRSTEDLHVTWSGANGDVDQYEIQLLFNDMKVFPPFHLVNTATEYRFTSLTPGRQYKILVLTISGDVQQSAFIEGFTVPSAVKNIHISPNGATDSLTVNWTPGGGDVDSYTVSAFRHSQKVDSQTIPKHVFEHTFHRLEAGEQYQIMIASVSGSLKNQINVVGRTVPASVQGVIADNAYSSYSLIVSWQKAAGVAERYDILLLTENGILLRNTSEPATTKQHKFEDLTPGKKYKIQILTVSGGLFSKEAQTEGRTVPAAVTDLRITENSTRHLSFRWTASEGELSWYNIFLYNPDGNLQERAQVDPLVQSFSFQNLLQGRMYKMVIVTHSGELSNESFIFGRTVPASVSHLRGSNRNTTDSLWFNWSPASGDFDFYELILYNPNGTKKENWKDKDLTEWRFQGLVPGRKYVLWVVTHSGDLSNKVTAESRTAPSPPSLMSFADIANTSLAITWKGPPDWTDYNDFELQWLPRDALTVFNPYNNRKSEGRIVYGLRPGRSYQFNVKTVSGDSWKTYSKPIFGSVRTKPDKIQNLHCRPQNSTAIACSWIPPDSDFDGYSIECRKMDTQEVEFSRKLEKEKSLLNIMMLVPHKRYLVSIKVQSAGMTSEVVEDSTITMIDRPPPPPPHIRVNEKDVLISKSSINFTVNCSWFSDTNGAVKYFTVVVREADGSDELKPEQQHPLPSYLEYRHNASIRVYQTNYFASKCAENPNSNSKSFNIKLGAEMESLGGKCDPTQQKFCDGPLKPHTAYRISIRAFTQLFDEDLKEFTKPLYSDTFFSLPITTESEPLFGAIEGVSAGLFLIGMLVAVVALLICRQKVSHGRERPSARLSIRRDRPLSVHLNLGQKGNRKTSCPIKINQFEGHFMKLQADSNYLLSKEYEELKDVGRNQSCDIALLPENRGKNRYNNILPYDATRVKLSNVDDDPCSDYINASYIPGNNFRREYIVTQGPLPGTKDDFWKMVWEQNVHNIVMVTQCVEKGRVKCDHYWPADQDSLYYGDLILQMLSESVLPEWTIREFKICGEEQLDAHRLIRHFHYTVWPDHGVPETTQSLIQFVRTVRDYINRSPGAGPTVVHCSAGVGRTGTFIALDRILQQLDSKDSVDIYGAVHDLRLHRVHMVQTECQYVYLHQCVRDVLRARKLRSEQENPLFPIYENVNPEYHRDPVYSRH

[5] = molecular target: T3, Tyrosine-protein phosphatase non-receptor type 1 (Homo sapiens, UniProt P18031); test: Inhibition of recombinant full length PTP1B (unknown origin) assessed as p-nitrophenyl phosphate conversion to p-nitrophenol after 10 mins by spectrophotometric analysis
T3 sequence (P18031 whole entry): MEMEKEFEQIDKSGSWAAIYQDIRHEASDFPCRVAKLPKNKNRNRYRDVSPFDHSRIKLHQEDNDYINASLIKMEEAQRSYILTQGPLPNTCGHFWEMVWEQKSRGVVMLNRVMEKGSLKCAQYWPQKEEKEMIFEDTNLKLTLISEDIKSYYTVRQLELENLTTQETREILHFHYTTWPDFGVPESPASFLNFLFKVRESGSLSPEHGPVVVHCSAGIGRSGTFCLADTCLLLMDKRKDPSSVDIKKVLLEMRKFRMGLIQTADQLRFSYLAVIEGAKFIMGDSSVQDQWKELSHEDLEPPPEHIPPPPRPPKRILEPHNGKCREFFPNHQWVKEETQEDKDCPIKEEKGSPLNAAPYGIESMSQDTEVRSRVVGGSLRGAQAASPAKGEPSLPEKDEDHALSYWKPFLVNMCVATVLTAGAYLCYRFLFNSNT
Procedure, shortened: (§2)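 Recombinant full-length PTP1B (5 nM final) in 50 mM Bis-Tris pH 7.2, 100 mM NaCl, 1 mM DTT, 2 mM EDTA, 1 vol % DMSO, 2 mM p-nitrophenyl phosphate plus inhibitor. Mixture preincubated 5 min at 37 C, started by adding enzyme. p-Nitrophenol release followed. IC50 taken from dose-response curve as 50% activity loss after 10 min.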

[6] = molecular target: T4, Tyrosine-protein phosphatase non-receptor type 11 (Homo sapiens, UniProt Q06124); test: Inhibition of SHP2 (unknown origin) assessed as p-nitrophenyl phosphate conversion to p-nitrophenol after 10 mins by spectrophotometric analysis; procedure, shortened: as §1
T4 sequence (Q06124 whole entry): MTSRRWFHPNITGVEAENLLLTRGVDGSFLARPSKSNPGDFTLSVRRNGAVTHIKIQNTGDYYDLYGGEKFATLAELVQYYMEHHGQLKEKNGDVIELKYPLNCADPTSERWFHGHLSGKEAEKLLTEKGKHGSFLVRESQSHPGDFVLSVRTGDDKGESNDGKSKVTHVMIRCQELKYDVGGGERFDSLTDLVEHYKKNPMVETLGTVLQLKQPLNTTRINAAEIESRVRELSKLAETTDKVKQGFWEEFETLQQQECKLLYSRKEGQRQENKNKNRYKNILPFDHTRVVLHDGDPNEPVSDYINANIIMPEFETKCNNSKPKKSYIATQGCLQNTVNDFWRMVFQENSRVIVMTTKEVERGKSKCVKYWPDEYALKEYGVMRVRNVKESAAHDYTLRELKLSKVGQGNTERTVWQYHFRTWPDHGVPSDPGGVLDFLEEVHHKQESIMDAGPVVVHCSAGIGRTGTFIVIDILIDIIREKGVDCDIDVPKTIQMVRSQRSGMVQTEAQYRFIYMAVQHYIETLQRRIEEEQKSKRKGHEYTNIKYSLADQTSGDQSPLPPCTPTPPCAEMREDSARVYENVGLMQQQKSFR

[7] = molecular target: T3, Tyrosine-protein phosphatase non-receptor type 1; test: Inhibition of recombinant truncated PTP1B (unknown origin) using pTyr1146 as substrate assessed as inorganic phosphate level after 20 mins by spectrophotometric analysis
Procedure, shortened: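 Truncated recombinant PTP1B (40 nM) with 0.075 mM pTyr1146 in 50 mM Bis-Tris pH 7.2, 1.1 mM DTT, 0.1 M NaCl, 1 mM EDTA. Reaction started with enzyme, run 20 min at 37 C, stopped with malachite green, held 10 min at 37 C. Phosphate read at 620 nm against standard curve, corrected for no-enzyme, no-substrate and inhibitor blanks.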

[8] = molecular target: T5, Tyrosine-protein phosphatase non-receptor type 1 (Homo sapiens) (UniProt P18031); details: 50 uM
T5 sequence (whole entry): T3 sequence (P18031 whole entry)

[9] = molecular target: T3, Tyrosine-protein phosphatase non-receptor type 1; test: Reversible inhibition of recombinant full length PTP1B (unknown origin) assessed as p-nitrophenyl phosphate conversion to p-nitrophenol after 10 mins by spectrophotometric analysis; procedure, shortened: as §2
Homo sapiens [10] = organism: Homo sapiens; test: Selectivity ratio of IC50 for TCPTP (unknown origin) to IC50 for recombinant full length PTP1B (unknown origin)
[11] = molecular target: T5, Tyrosine-protein phosphatase non-receptor type 1 (Homo sapiens); test: Inhibition of recombinant full length PTP1B (unknown origin) assessed as p-nitrophenyl phosphate conversion to p-nitrophenol by spectrophotometric analysis; details: TDE = time-dependent effect; procedure, shortened: as §2
[12] = molecular target: T6, Tyrosine-protein phosphatase non-receptor type 2 (Homo sapiens) (UniProt P17706); test: Inhibition of TCPTP (unknown origin) assessed as p-nitrophenyl phosphate conversion to p-nitrophenol by spectrophotometric analysis; details: TDE = time-dependent effect
T6 sequence (whole entry): T2 sequence (P17706 whole entry)

Homo sapiens [13] = organism: Homo sapiens; test: Selectivity ratio of IC50 for CD45 (unknown origin) to IC50 for recombinant full length PTP1B (unknown origin)
[14] = molecular target: T3, Tyrosine-protein phosphatase non-receptor type 1; test: Competitive inhibition of recombinant full length PTP1B (unknown origin) assessed as p-nitrophenyl phosphate conversion to p-nitrophenol by Lineweaver-Burk plot analysis
[15] = molecular target: T5, Tyrosine-protein phosphatase non-receptor type 1 (Homo sapiens); test: Inhibition of recombinant full length PTP1B (unknown origin) assessed as p-nitrophenyl phosphate conversion to p-nitrophenol up to 20 uM after 10 mins by spectrophotometric analysis; procedure, shortened: as §2

SMILES	IC50 [1] [µM]	IC50 [2] [µM]	IC50 [3] [µM]	IC50 [4] [µM]	IC50 [5] [µM]	IC50 [6] [µM]	IC50 [7] [µM]	inhibition [8]	Ki [9] [µM]	Ratio IC50 (Homo sapiens [10])	inhibition [11]	inhibition [12]	Ratio IC50 (Homo sapiens [13])	Ki [14] [µM]	inhibition [15]
CCCOc1c2cccc1Cc1cc(C(O)(P(=O)(O)O)P(=O)(O)O)cc(c1O)Cc1cccc(c1OCCC)Cc1cc(C(O)(P(=O)(O)O)P(=O)(O)O)cc(c1O)C2	59	> 100	22	12	8.3	9.2	7.3	–	–	–	–	–	–	–	–
CCCOc1c2cccc1Cc1cc(C(P(=O)(O)O)P(=O)(O)O)cc(c1O)Cc1cccc(c1OCCC)Cc1cc(C(P(=O)(O)O)P(=O)(O)O)cc(c1O)C2	22	> 100	4.9	–	2.5	2.6	3.9	–	–	–	–	–	–	–	–
NCCCC(O)(P(=O)(O)O)P(=O)(O)O	–	–	–	–	–	–	–	inactive	–	–	–	–	–	–	–
CCCOc1c2cccc1Cc1cc(C(O)(P(=O)(O)O)P(=O)(O)O)cc(c1O)Cc1cccc(c1OCCC)Cc1cccc(c1O)C2	8.4	≥ 100	27	18	1.9	3.4	4.1	–	0.68	14	tde	tde	4	–	–
CCCOc1c2cccc1Cc1cc(C(P(=O)(O)O)P(=O)(O)O)cc(c1O)Cc1cccc(c1OCCC)Cc1cccc(c1O)C2	5.7	> 100	9.3	13	1.2	1.8	3.7	–	0.74	8	tde	tde	4	0.98	–
CCCOc1c2cccc1Cc1cccc(c1O)Cc1cccc(c1OCCC)Cc1cccc(c1O)C2	–	–	–	–	–	–	–	–	–	–	–	–	–	–	inactive
